Measurements as given in ChEMBL document CHEMBL1139389, “Discovery of the Poly(ADP-ribose) polymerase (PARP) inhibitor 2-[(R)-2-methylpyrrolidin-2-yl]-1H-benzimidazole-4-carboxamide (ABT-888) for the treatment of cancer” (J Med Chem, 2009).

What was measured:
[1] = target: Poly [ADP-ribose] polymerase 2 (Homo sapiens, UniProt Q9UGN5); assay: Inhibition of human recombinant PARP2
[2] = Oral bioavailability in CD1 mouse at 10 mg/kg; format: ADME, organism-based; settings: in vivo
Method in brief: (§1)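 Mouse PK: oral dose 10 mg/kg in 2.5% EtOH, 1 drop Tween-80, 25% PEG400 in PBS; iv dose 3 mg/kg in 2.5% EtOH, 5% DMSO, 1 drop Tween-80, 25% PEG400 in PBS. Oral bioavailability, iv half-life, oral AUC and Cmax derived from plasma profiles.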

[3] = Half life in CD1 mouse at 3 mg/kg, iv; format: ADME, organism-based; parameters: dose 3 mg/kg, route intravenous; settings: in vivo; method in brief: as §1
[4] = AUC in CD1 mouse at 10 mg/kg, po; format: ADME, organism-based; parameters: dose 10 mg/kg, route oral; settings: plasma; method in brief: as §1
[5] = Cmax in CD1 mouse at 10 mg/kg, po; format: ADME, organism-based; parameters: dose 10 mg/kg, route oral; settings: in vivo; method in brief: as §1
[6] = Volume of distribution at steady state in Sprague-Dawley rat at 5 mg/kg; format: ADME, organism-based; parameters: dose 5 mg/kg; settings: in vivo, read-out: Vdss
[7] = Clearance in Sprague-Dawley rat at 5 mg/kg; format: ADME, organism-based; parameters: dose 5 mg/kg; settings: in vivo
[8] = Oral bioavailability in Beagle dog at 2.5 mg/kg; format: ADME, organism-based, Canis lupus familiaris; settings: in vivo
[9] = Half life in Beagle dog at 2.5 mg/kg, iv; format: ADME, organism-based, Canis lupus familiaris; parameters: dose 2.5 mg/kg, route intravenous; settings: in vivo
[10] = AUC in Beagle dog at 2.5 mg/kg, po; format: ADME, organism-based, Canis lupus familiaris; parameters: dose 2.5 mg/kg, route oral; settings: plasma
[11] = Cmax in Beagle dog at 2.5 mg/kg, po; format: ADME, organism-based, Canis lupus familiaris; parameters: dose 2.5 mg/kg, route oral; settings: in vivo
[12] = Volume of distribution at steady state in Beagle dog at 2.5 mg/kg; format: ADME, organism-based, Canis lupus familiaris; parameters: dose 2.5 mg/kg; settings: in vivo, read-out: Vdss
[13] = Clearance in Beagle dog at 2.5 mg/kg; format: ADME, organism-based, Canis lupus familiaris; parameters: dose 2.5 mg/kg; settings: in vivo
[14] = Oral bioavailability in cynomolgus monkey at 2.5 mg/kg; format: ADME, organism-based, Macaca fascicularis; settings: in vivo
[15] = Half life in cynomolgus monkey at 2.5 mg/kg, iv; format: ADME, organism-based, Macaca fascicularis; parameters: dose 2.5 mg/kg, route intravenous; settings: in vivo
[16] = AUC in cynomolgus monkey at 2.5 mg/kg, po; format: ADME, organism-based, Macaca fascicularis; parameters: dose 2.5 mg/kg, route oral; settings: plasma
[17] = Cmax in cynomolgus monkey at 2.5 mg/kg, po; format: ADME, organism-based, Macaca fascicularis; parameters: dose 2.5 mg/kg, route oral; settings: in vivo
[18] = Volume of distribution at steady state in cynomolgus monkey at 2.5 mg/kg; format: ADME, organism-based, Macaca fascicularis; parameters: dose 2.5 mg/kg; settings: in vivo, read-out: Vdss
[19] = Clearance in cynomolgus monkey at 2.5 mg/kg; format: ADME, organism-based, Macaca fascicularis; parameters: dose 2.5 mg/kg; settings: in vivo
[20] = Volume of distribution at steady state in CD1 mouse at 10 mg/kg; format: ADME, organism-based; parameters: dose 10 mg/kg; settings: in vivo, read-out: Vdss
[21] = Clearance in CD1 mouse at 10 mg/kg; format: ADME, organism-based; parameters: dose 10 mg/kg; settings: in vivo
Method in brief: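 Mouse pharmacokinetics. Oral dose of 10 mg/kg in 2.5% EtOH, 1 drop Tween-80 and 25% PEG400 in PBS. Intravenous dose of 3 mg/kg in 2.5% EtOH, 5% DMSO, 1 drop Tween-80 and 25% PEG400 in PBS.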

[22] = Oral bioavailability in Sprague-Dawley rat at 5 mg/kg; format: ADME, organism-based; settings: in vivo
[23] = Half life in Sprague-Dawley rat at 5 mg/kg, iv; format: ADME, organism-based; parameters: dose 5 mg/kg, route intravenous; settings: in vivo
[24] = AUC in Sprague-Dawley rat at 5 mg/kg, po; format: ADME, organism-based; parameters: dose 5 mg/kg, route oral; settings: plasma
[25] = Cmax in Sprague-Dawley rat at 5 mg/kg, po; format: ADME, organism-based; parameters: dose 5 mg/kg, route oral; settings: in vivo

Chain of Poly [ADP-ribose] polymerase 2 (Q9UGN5 whole entry): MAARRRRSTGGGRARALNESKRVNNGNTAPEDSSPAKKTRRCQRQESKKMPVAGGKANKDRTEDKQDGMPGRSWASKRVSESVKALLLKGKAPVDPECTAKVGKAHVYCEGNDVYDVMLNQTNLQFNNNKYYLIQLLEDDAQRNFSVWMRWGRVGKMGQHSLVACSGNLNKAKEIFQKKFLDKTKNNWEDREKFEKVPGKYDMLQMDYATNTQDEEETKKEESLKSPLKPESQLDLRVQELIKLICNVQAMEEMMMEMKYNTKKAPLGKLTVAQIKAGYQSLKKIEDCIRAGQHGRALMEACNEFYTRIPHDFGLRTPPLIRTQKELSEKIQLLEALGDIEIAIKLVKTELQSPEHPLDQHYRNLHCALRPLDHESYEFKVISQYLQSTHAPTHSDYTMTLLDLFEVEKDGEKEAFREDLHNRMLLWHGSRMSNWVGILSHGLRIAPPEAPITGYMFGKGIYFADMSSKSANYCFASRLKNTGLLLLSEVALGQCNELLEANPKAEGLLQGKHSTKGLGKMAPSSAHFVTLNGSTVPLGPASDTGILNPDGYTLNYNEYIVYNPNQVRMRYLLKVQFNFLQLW

Row | Structure (SMILES) | Ki [1] | bioavailability [2] | half-life [3] | AUC [4] | Cmax [5] | other results
1 | C[C@]1(c2nc3c(C(N)=O)cc(F)cc3[nH]2)CCCN1 | 4 nM | 100% | 0.5 h | 1500 ng·h/mL | 1000 ng/mL | 
2 | CC1(c2nc3c(C(N)=O)cccc3[nH]2)CCNCC1 | 2 nM | 20% | 1.2 h | 400 ng·h/mL | 100 ng/mL | 
3 | CC(C)N1CCC(C)(c2nc3c(C(N)=O)cccc3[nH]2)C1 (configuration not stated) |  | 100% | 1.4 h | 1000 ng·h/mL | 500 ng/mL | 
4 | C[C@@]1(c2nc3c(C(N)=O)cccc3[nH]2)CCCN1 |  | 66% | 1.2 h | 1100 ng·h/mL | 800 ng/mL | Vd [6]: 7.5 L/kg; clearance [7]: 33.3 mL/min/kg; bioavailability [8]: 48%; half-life [9]: 2.2 h; AUC [10]: 1400 ng·h/mL; Cmax [11]: 500 ng/mL; Vd [12]: 2.9 L/kg; clearance [13]: 15 mL/min/kg; bioavailability [14]: 39%; half-life [15]: 1.5 h; AUC [16]: 700 ng·h/mL; Cmax [17]: 200 ng/mL; Vd [18]: 3 L/kg; clearance [19]: 23.3 mL/min/kg; Vd [20]: 10.3 L/kg; clearance [21]: 103 mL/min/kg; bioavailability [22]: 72%; half-life [23]: 2.4 h; AUC [24]: 1900 ng·h/mL; Cmax [25]: 600 ng/mL
5 | CN1CCCC1(C)c1nc2c(C(N)=O)cccc2[nH]1 (configuration not stated) |  | 36% | 0.55 h | 200 ng·h/mL | 100 ng/mL | 
